# According to ChEMBL document CHEMBL1821653, “Alcohol-, diol-, and carbohydrate-substituted indenoisoquinolines as topoisomerase I inhibitors: investigating the relationships involving stereochemistry, hydrogen bonding, and biological activity” (2011):
# Legend:
# [1] = target: T1, DNA topoisomerase 1 (Homo sapiens) (UniProt P11387); experiment: Inhibition of recombinant human TOP1 mediated DNA cleavage after 20 mins by gel electrophoresis relative to camptothecin; parameters: concentration or dose not given beside the values
# T1 sequence (whole entry): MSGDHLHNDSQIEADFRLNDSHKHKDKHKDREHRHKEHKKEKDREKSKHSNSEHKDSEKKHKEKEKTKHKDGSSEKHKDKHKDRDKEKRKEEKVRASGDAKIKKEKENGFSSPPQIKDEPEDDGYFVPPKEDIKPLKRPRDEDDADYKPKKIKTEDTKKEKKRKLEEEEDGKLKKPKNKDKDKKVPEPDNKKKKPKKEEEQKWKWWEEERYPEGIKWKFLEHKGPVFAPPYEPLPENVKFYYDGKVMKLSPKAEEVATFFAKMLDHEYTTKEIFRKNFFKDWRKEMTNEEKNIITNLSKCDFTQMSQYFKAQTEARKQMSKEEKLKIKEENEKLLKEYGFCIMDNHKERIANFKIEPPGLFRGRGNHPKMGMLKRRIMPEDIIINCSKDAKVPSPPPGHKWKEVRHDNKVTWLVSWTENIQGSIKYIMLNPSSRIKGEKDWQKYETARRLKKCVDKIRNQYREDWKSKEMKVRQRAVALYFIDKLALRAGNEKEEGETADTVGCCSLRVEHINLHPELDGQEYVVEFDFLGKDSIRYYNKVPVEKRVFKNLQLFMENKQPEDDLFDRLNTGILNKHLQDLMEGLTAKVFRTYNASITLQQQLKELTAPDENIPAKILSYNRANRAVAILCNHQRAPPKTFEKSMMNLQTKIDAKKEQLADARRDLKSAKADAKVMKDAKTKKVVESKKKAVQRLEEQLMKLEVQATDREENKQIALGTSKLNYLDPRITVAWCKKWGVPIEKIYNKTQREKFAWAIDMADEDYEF
# In short: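 117-bp oligonucleotide containing Top1 cleavage sites, 3'-end labeled with [α-32P]-dGTP by Klenow fill-in. About 2 nM substrate incubated with recombinant Top1 and various compound concentrations for 20 min at 25 °C in 10 mM Tris-HCl pH 7.5, 50 mM KCl, 5 mM MgCl2, 0.1 mM EDTA, 15 μg/mL BSA. Stopped with 0.5% SDS, run on 20% denaturing PAGE, phosphorimaged.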
# MCF7 = experiment: Antiproliferative activity against human MCF7 cells by SRB assay; assay type: functional
# In short: (§1)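 NCI 60-cell-line human tumor panel. Compounds first screened at one dose of 10^-5 M. Selected compounds then tested at five concentrations from 10^-8 to 10^-4 M. GI50 is the concentration giving 50% growth inhibition. GI50 values outside the tested range are assigned 10^-8 M or 10^-4 M.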
# DU-145 = experiment: Antiproliferative activity against human DU145 cells by SRB assay; assay type: functional; in short: as §1
# UACC-62 = experiment: Antiproliferative activity against human UACC62 cells by SRB assay; assay type: functional; in short: as §1
# SN12C = experiment: Antiproliferative activity against human SN12C cells by SRB assay; assay type: functional; in short: as §1
# SF-539 = experiment: Antiproliferative activity against human SF539 cells by SRB assay; assay type: functional; in short: as §1
# HOP-62 = experiment: Antiproliferative activity against human HOP62 cells by SRB assay; assay type: functional; in short: as §1
# OVCAR-3 = experiment: Antiproliferative activity against human OVCAR3 cells by SRB assay; assay type: functional; in short: as §1
# HCT-116 = experiment: Antiproliferative activity against human HCT116 cells by SRB assay; assay type: functional; in short: as §1
SMILES,inhibition [1] [%],GI50 (MCF7) [µM],GI50 (DU-145) [µM],GI50 (UACC-62) [µM],GI50 (SN12C) [µM],GI50 (SF-539) [µM],GI50 (HOP-62) [µM],GI50 (OVCAR-3) [µM],GI50 (HCT-116) [µM]
O=C1c2ccccc2-c2c1c1ccccc1c(=O)n2C[C@H](O)[C@@H](O)[C@@H](O)[C@H](O)CO,20,–,–,–,–,–,–,–,–
O=C1c2ccccc2-c2c1c1ccccc1c(=O)n2C[C@@H](O)[C@H](O)[C@H](O)CO,50,4.57,16.6,7.41,20,7.59,8.71,> 100,–
O=C1c2ccccc2-c2c1c1ccccc1c(=O)n2C[C@@H](O)[C@@H](O)[C@H](O)[C@H](O)CO,20,–,–,–,–,–,–,–,–
CC(CO)n1c2c(c3ccccc3c1=O)C(=O)c1ccccc1-2 (racemic),20,34.4,23.7,11.7,37.1,14.4,17.6,25.7,15.9
O=C1c2ccccc2-c2c1c1ccccc1c(=O)n2C[C@@H](O)[C@@H](O)[C@H](O)CO,75,1.9,3.98,6.31,5.01,11.2,6.46,13.2,3.39
O=C1c2ccccc2-c2c1c1ccccc1c(=O)n2C[C@H](O)[C@@H](O)[C@H](O)CO,50,1.74,–,2.88,2.24,7.94,3.23,24,3.39
COc1cc2c3c(n(C[C@H](O)CO)c(=O)c2cc1OC)-c1ccccc1C3=O,75,0.097,0.419,0.144,0.501,0.214,0.336,0.287,0.23
O=C1c2ccccc2-c2c1c1ccccc1c(=O)n2C[C@H](O)[C@@H](O)[C@H](O)[C@H](O)CO,50,–,–,–,–,–,–,–,–
O=C1c2ccccc2-c2c1c1ccccc1c(=O)n2C[C@@H](O)CO,50,3.04,2.34,4.36,3.77,5.72,3.79,16.1,4.47
O=C1c2ccccc2-c2c1c1ccccc1c(=O)n2C[C@H](O)CO,75,4.9,5.75,5.37,6.92,7.41,5.01,14.5,–
O=C(CO)Cn1c2c(c3ccccc3c1=O)C(=O)c1ccccc1-2,20,32.3,17.8,58.9,81.3,20,40.7,5.23,30.9
CC(O)Cn1c2c(c3ccccc3c1=O)C(=O)c1ccccc1-2 (racemic),20,3.8,4.36,6.16,3.98,6.76,3.46,16.2,5.75
C[C@@H](CO)n1c2c(c3ccccc3c1=O)C(=O)c1ccccc1-2,50,–,–,–,–,–,–,–,–
NCC(O)Cn1c2c(c3ccccc3c1=O)C(=O)c1ccccc1-2 (racemic),50,0.198,0.13,0.318,0.206,0.344,0.276,1.32,0.263
O=C1c2ccccc2-c2c1c1ccc([N+](=O)[O-])cc1c(=O)n2C[C@H](O)CO,> 95,0.016,0.04,0.098,0.241,0.157,0.089,0.309,0.025
O=C1c2ccccc2-c2c1c1ccc([N+](=O)[O-])cc1c(=O)n2C[C@H](O)[C@@H](O)[C@H](O)[C@H](O)CO,> 95,0.88,4.76,2.98,17.7,2.61,7.35,4.26,5.08
COc1cc2c3c(n(CCCn4ccnc4)c(=O)c2cc1OC)-c1cc2c(cc1C3=O)OCO2 [INDIMITECAN],> 95,0.01,–,–,–,–,–,–,–
COc1cc2c3c(n(CCCN4CCOCC4)c(=O)c2cc1OC)-c1cc2c(cc1C3=O)OCO2 [INDOTECAN],> 95,0.37,–,–,–,–,–,–,–
C[C@H](O)Cn1c2c(c3ccccc3c1=O)C(=O)c1ccccc1-2,75,–,–,–,–,–,–,–,–
COc1cc2c3c(n(CCCNCCO)c(=O)c2cc1OC)-c1cc2c(cc1C3=O)OCO2 [LMP-744],> 95,< 0.01,–,–,–,0.04,–,0.5,–
C[C@H](CO)n1c2c(c3ccccc3c1=O)C(=O)c1ccccc1-2,20,–,–,–,–,–,–,–,–
O=C1c2ccccc2-c2c1c1ccccc1c(=O)n2C[C@H](O)[C@H](O)[C@H](O)[C@H](O)CO,–,1.78,3.31,2.95,3.39,5.75,3.23,13.8,4.17
O=C1c2ccccc2-c2c1c1ccccc1c(=O)n2CC(O)CO (racemic),50,3.55,2.88,7.58,2.95,5.89,7.76,18.6,4.36
C[C@@H](O)Cn1c2c(c3ccccc3c1=O)C(=O)c1ccccc1-2,75,3.23,8.32,10.2,9.33,6.31,3.39,21.4,5.52
O=C1c2ccccc2-c2c1c1ccccc1c(=O)n2C[C@H](O)[C@H](O)[C@H](O)CO,0,1.38,1.32,3.23,2.4,2.14,2.95,13.5,3.39
COc1cc2c3c(n(C)c(=O)c2cc1OC)-c1cc2c(cc1C3=O)OCO2,–,1.58,37,4.2,68,–,1.3,–,35
CC[C@@]1(O)C(=O)OCc2c1cc1n(c2=O)Cc2cc3ccccc3nc2-1 [CAMPTOTHECIN],–,0.01,–,–,–,–,–,–,–
